“Also recorded” adds a separate entry of the source.
Tests used:
Bcr-Abl^T315I = Bcr-Abl^T315I (Homo sapiens, UniProt P00519+P11274, T315I); assay: Western blot degradation study in Ba/F3 cells expressed Bcr-Abl^T315I; assay type: cell-based; conditions: for DR against Ba/F3 Bcr-Abl^T315I (%) 100 nmol/L / DR against Ba/F3 Bcr-Abl^T315I (%) 300 nmol/L: 24 h treatment, Western blot
K562 = assay: Antiproliferation cell assay; assay type: cell-based, human; conditions: Homo sapiens, K562, 72 h, read-out: Cellular inhibition IC50 K562
How it was run: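 K562 (ATCC) cells were grown in RPMI-1640 with 10% FBS, penicillin, streptomycin and 2 mmol/L glutamine at 37 °C in humidified CO2. Log-phase cells were seeded at ~3000/well, rested overnight, then exposed to test compound or vehicle for 72 h (10 mmol/L DMSO stocks). CCK-8 was read as OD450−OD650, with viability normalised to no-cell blank and vehicle wells. IC50 came from concentration–response curve fitting, mean ± SD.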

Ba/F3 Bcr-Abl^WT = assay: Antiproliferation cell assay; assay type: cell-based; conditions: Mus musculus, BaF3, 72 h, read-out: Cellular inhibition IC50 Ba/F3 Bcr-Abl^WT
Ba/F3 Bcr-Abl^T315I = assay: Antiproliferation cell assay; assay type: cell-based; conditions: Mus musculus, BaF3, 72 h, read-out: Cellular inhibition IC50 Ba/F3 Bcr-Abl^T315I
Bcr-Abl^WT = Bcr-Abl^WT (Homo sapiens, UniProt P00519+P11274); assay: Western blot degradation study in K562 cells; assay type: cell-based
[1] = biological target: Bcr-Abl^T315I / CRBN E3 ligase (UniProt P00519+P11274+Q8C7D2, T315I); assay: Co-immunoprecipitation in Ba/F3 Bcr-Abl^T315I cells; assay type: cell-based; conditions: 24 h treatment
How it was run: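 After 24 h exposure to a range of test compound concentrations, cells were lysed on ice in RIPA with protease and phosphatase inhibitors. Protein was BCA-quantified and equalised; ~4/5 of each lysate went to IP and the rest served as input. Anti-c-Abl antibody was added overnight at 4 °C, then protein A+G agarose for 2 h at 4 °C. Beads were washed five times in RIPA without inhibitors, and complexes were immunoblotted for CRBN.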

[2] = Pharmacokinetics in mice, single i.p. injection; assay type: in vivo, ICR mice; conditions: 20 mg/kg
[3] = tested on: Ba/F3 Bcr-Abl^T315I xenograft; assay: In vivo antitumor efficacy, Ba/F3 Bcr-Abl^T315I xenograft model; design: species or system CB17-SCID mice
How it was run: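 Ba/F3 Bcr-AblT315I cells in normal saline were implanted s.c. in the right flank of CB17-SCID mice (2 × 10^6 cells/0.1 mL). Mice were randomised at mean tumour volume 100–200 mm3 and dosed i.p. every two days at 10 or 20 mg/kg. Vehicle was 5% DMSO + 10% solutol + 85% saline. Body weight and tumour volume (L × W²/2) were recorded every two days. Terminal tumours were formalin-fixed, paraffin-sectioned and TUNEL-stained.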

| DR against Ba/F3 Bcr-Abl^T315I (%) 100 nmol/L (Bcr-Abl^T315I; 100 nmol/L) [%] | DR against Ba/F3 Bcr-Abl^T315I (%) 300 nmol/L (Bcr-Abl^T315I) [%] | IC50 (K562) [nM] | IC50 (Ba/F3 Bcr-Abl^WT) [nM] | IC50 (Ba/F3 Bcr-Abl^T315I) [nM] | degradation potency relative to GZD824 (Bcr-Abl^T315I; DR at 300 nmol/L) [fold] | degradation on K562 cells expressing Bcr-Abl (Bcr-Abl^WT; 24 h treatment (data not shown)) | Compound | treatment time after which Bcr-Abl^T315I protein level was substantially reduced (Bcr-Abl^T315I; 100 nmol/L, time-course) [h] | Bcr-Abl^T315I degradation after preincubation with proteasome inhibitor MG132 (Bcr-Abl^T315I; 20 μmol/L MG132, then 7o 24 h at 100 and 300 nmol/L) | treatment time of maximum degradation (Bcr-Abl^T315I; Ba/F3 Bcr-Abl^T315I, time-course) [h] | treatment time after which Bcr-Abl^WT was substantially reduced in K562 cells (Bcr-Abl^WT; 100 nmol/L, time-course) [h] | mechanism of Bcr-Abl^T315I degradation (Co-IP) [1] | plasma concentration over time [2] | tumor growth inhibition (TGI) ([3]; 20 mg/kg, i.p., q2d, 10 consecutive days) [%] | body weight loss relative to the vehicle matched controls ([3]; 20 mg/kg, i.p., q2d, during the treatment) [%] | mortality ([3]; during the treatment) | tumor growth (in words) ([3]; i.p., once every two days) | apoptosis in xenograft tumor (TUNEL) ([3]; mouse, in vivo) |
| --- | --- | --- | --- | --- | --- | --- | --- | --- | --- | --- | --- | --- | --- | --- | --- | --- | --- | --- |
| 3.61 | 63.47 | 14 ± 4.5 | 4.5 | 21.8 ± 8.3 |  |  | Cc1ccc(C(=O)Nc2ccc(CN3CCN(CCCCCCCCC(=O)Nc4cccc5c4C(=O)N(C4CCC(=O)NC4=O)C5=O)CC3)c(C(F)(F)F)c2)cc1C#Cc1cnc2[nH]ncc2c1 (stereo not shown) [7p, 3-((1H-Pyrazolo[3,4-b]pyridin-5-yl)ethynyl)-N-(4-((4-(9-((2-(2,6-dioxopiperidin-3-yl)-1,3-dioxoisoindolin-4-yl)amino)-9-oxononyl)piperazin-1-yl)methyl)-3-(trifluoromethyl)phenyl)-4-methylbenzamide] |  |  |  |  |  |  |  |  |  |  |  |
| −15.35 | 39.01 | 7.9 ± 5.2 | 10 ± 2.1 | 83.2 ± 27.8 | 2 | does not exhibit obvious degradation | Cc1ccc(C(=O)Nc2ccc(CN3CCN(CCOCCOCCC(=O)Nc4cccc5c4C(=O)N(C4CCC(=O)NC4=O)C5=O)CC3)c(C(F)(F)F)c2)cc1C#Cc1cnc2[nH]ncc2c1 (stereo not shown) [compound 7a, 3-((1H-Pyrazolo[3,4-b]pyridin-5-yl)ethynyl)-N-(4-((4-(2-(2-(3-((2-(2,6-dioxopiperidin-3-yl)-1,3-dioxoisoindolin-4-yl)amino)-3-oxopropoxy)ethoxy)ethyl)piperazin-1-yl)methyl)-3-(trifluoromethyl)phenyl)-4-methylbenzamide] |  |  |  |  |  |  |  |  |  |  |  |
| 5.33 | 14.25 | 46.4 ± 21.2 | 36.1 ± 0.9 | 70.1 ± 34.3 |  |  | Cc1ccc(C(=O)Nc2ccc(CN3CCN(CCCCCCCCCCC(=O)Nc4cccc5c4C(=O)N(C4CCC(=O)NC4=O)C5=O)CC3)c(C(F)(F)F)c2)cc1C#Cc1cnc2[nH]ncc2c1 (stereo not shown) [7q, 3-((1H-Pyrazolo[3,4-b]pyridin-5-yl)ethynyl)-N-(4-((4-(11-((2-(2,6-dioxopiperidin-3-yl)-1,3-dioxoisoindolin-4-yl)amino)-11-oxoundecyl)piperazin-1-yl)methyl)-3-(trifluoromethyl)phenyl)-4-methylbenzamide] |  |  |  |  |  |  |  |  |  |  |  |
| −11.43 | 28.39 | 3.5 ± 0.5 | 20.7 ± 2.4 | 67.5 ± 3.2 |  |  | Cc1ccc(C(=O)Nc2ccc(CN3CCN(CCOCCC(=O)Nc4cccc5c4C(=O)N(C4CCC(=O)NC4=O)C5=O)CC3)c(C(F)(F)F)c2)cc1C#Cc1cnc2[nH]ncc2c1 (stereo not shown) [7g, 3-((1H-Pyrazolo[3,4-b]pyridin-5-yl)ethynyl)-N-(4-((4-(2-(3-((2-(2,6-dioxopiperidin-3-yl)-1,3-dioxoisoindolin-4-yl)amino)-3-oxopropoxy)ethyl)piperazin-1-yl)methyl)-3-(trifluoromethyl)phenyl)-4-methylbenzamide] |  |  |  |  |  |  |  |  |  |  |  |
| −9.18 | −4.21 | 4 ± 0.6 | 65.3 ± 30.2 | 287 ± 23 |  |  | Cc1ccc(C(=O)Nc2ccc(CN3CCN(CCOCCOCCC(=O)Nc4cccc5c4CN(C4CCC(=O)NC4=O)C5=O)CC3)c(C(F)(F)F)c2)cc1C#Cc1cnc2[nH]ncc2c1 (stereo not shown) [7b, 3-((1H-Pyrazolo[3,4-b]pyridin-5-yl)ethynyl)-N-(4-((4-(2-(2-(3-((2-(2,6-dioxopiperidin-3-yl)-1-oxoisoindolin-4-yl)amino)-3-oxopropoxy)ethoxy)ethyl)piperazin-1-yl)methyl)-3-(trifluoromethyl)phenyl)-4-methylbenzamide] |  |  |  |  |  |  |  |  |  |  |  |

| Compound | DR against Ba/F3 Bcr-Abl^T315I (%) 100 nmol/L (Bcr-Abl^T315I; 100 nmol/L) [%] | DR against Ba/F3 Bcr-Abl^T315I (%) 300 nmol/L (Bcr-Abl^T315I) [%] | IC50 (K562) [nM] | IC50 (Ba/F3 Bcr-Abl^WT) [nM] | IC50 (Ba/F3 Bcr-Abl^T315I) [nM] | degradation potency relative to GZD824 (Bcr-Abl^T315I; DR at 300 nmol/L) [fold] | degradation on K562 cells expressing Bcr-Abl (Bcr-Abl^WT; 24 h treatment (data not shown)) | treatment time after which Bcr-Abl^T315I protein level was substantially reduced (Bcr-Abl^T315I; 100 nmol/L, time-course) [h] | Bcr-Abl^T315I degradation after preincubation with proteasome inhibitor MG132 (Bcr-Abl^T315I; 20 μmol/L MG132, then 7o 24 h at 100 and 300 nmol/L) | treatment time of maximum degradation (Bcr-Abl^T315I; Ba/F3 Bcr-Abl^T315I, time-course) [h] | treatment time after which Bcr-Abl^WT was substantially reduced in K562 cells (Bcr-Abl^WT; 100 nmol/L, time-course) [h] | mechanism of Bcr-Abl^T315I degradation (Co-IP) [1] | plasma concentration over time [2] | tumor growth inhibition (TGI) ([3]; 20 mg/kg, i.p., q2d, 10 consecutive days) [%] | body weight loss relative to the vehicle matched controls ([3]; 20 mg/kg, i.p., q2d, during the treatment) [%] | mortality ([3]; during the treatment) | tumor growth (in words) ([3]; i.p., once every two days) | apoptosis in xenograft tumor (TUNEL) ([3]; mouse, in vivo) |
| --- | --- | --- | --- | --- | --- | --- | --- | --- | --- | --- | --- | --- | --- | --- | --- | --- | --- | --- |
| Cc1ccc(C(=O)Nc2ccc(CN3CCN(CCCCCCC(=O)Nc4cccc5c4C(=O)N(C4CCC(=O)NC4=O)C5=O)CC3)c(C(F)(F)F)c2)cc1C#Cc1cnc2[nH]ncc2c1 (stereo not shown) [compound 7o, 3-((1H-Pyrazolo[3,4-b]pyridin-5-yl)ethynyl)-N-(4-((4-(7-((2-(2,6-dioxopiperidin-3-yl)-1,3-dioxoisoindolin-4-yl)amino)-7-oxoheptyl)piperazin-1-yl)methyl)-3-(trifluoromethyl)phenyl)-4-methylbenzamide] | 69.89 | 94.23 | 7.7 ± 1.8 | 4.2 ± 0.2 | 26.8 ± 9.7 |  |  | 6 | successfully rescue | 24 | 36 | mediated by CRBN E3 ubiquitin pathway | high plasma concentrations maintained over 48 h | 90.8 | < 5 | no mortality | substantial tumor regression; also recorded: suppresses the growth | induced apoptosis |

Reference: paper PMC8148061 (Acta Pharmaceutica Sinica. B, 2020)
